Assay [1] has as its target Cyclin-dependent kinase 2 (Homo sapiens, UniProt P24941). The assay is described as follows: Inhibition of human CDK2/GST-cyclin A expressed in Sf9 cells assessed as histone phosphorylation. In a few lines:
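Sf-9 co-expressed CDK2 with GST-cyclin A, purified on glutathione-agarose and dialysed. Histone H1 was the substrate, in 40 mM Tris pH 7.5, 20 mM MgCl₂, 0.1 mg/mL BSA with phosphatase/protease inhibitors and DTT. Compounds came from 10 mM DMSO stock, serially diluted. 200 ng enzyme was incubated 30 min at 30 °C. ATP depletion was read by Kinase-Glo luminescence, and IC50 derived.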

The target of assay [2] is Cyclin-dependent kinase 4/cyclin D1 (Homo sapiens, UniProt P11802). The assay is described as follows: Inhibition of human CDK4/GST-cyclin D1 expressed in Sf9 cells assessed as retinoblastoma GST-RB152 phosphorylation. In outline: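 CDK4 with GST-cyclin D1 was co-expressed in Sf-9, purified on glutathione-agarose and dialysed. The substrate was GST-RB152, expressed in E. coli BL21(DE3)pLysS (4 mM IPTG, 4 h, 37 °C). The buffer was 40 mM Tris pH 7.5, 20 mM MgCl₂, 0.1 mg/mL BSA plus inhibitors and DTT. 200 ng enzyme ran 30 min at 30 °C. Kinase-Glo luminescence (ATP depletion) gave IC50.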
Chain of Cyclin-dependent kinase 4/cyclin D1 (P11802 whole entry): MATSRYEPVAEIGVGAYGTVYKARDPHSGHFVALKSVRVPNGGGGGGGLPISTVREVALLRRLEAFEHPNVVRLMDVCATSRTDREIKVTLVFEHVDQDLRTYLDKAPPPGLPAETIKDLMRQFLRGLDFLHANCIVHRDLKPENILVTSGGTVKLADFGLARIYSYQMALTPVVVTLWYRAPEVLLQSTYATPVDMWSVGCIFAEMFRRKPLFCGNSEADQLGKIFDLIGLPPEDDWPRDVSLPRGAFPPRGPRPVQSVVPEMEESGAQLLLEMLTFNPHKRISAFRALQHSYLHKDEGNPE
Chain of Cyclin-dependent kinase 4/cyclin D1 (P24385 whole entry, further chain): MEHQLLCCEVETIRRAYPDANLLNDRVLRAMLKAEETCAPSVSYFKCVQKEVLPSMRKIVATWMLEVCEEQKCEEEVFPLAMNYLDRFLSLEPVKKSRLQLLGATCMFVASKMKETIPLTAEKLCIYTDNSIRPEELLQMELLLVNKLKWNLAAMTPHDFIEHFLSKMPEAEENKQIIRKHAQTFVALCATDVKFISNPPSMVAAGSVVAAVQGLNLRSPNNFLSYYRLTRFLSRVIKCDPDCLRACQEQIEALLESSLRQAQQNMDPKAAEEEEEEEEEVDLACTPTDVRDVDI

By pIC50 is commonly meant the negative decadic logarithm of the IC50, by convention in mol/L.

pIC50: −log10 of the molar value.

Regarding `O=C(c1ccc(-c2cccc(F)c2)cc1)N1CCc2c([nH]c3ccccc23)C1`, the pIC50 in assay [1] is 3.53; in assay [2] it was 4.68.

`Cc1cccc(-c2ccccc2C(=O)N2CCc3c([nH]c4ccccc34)C2)c1`: the values for the pIC50 in assay [1] and in assay [2] were 3.41 and 4.59, respectively.

For `Cc1ccccc1-c1cccc(C(=O)N2CCc3c([nH]c4ccccc34)C2)c1`, the pIC50 in assay [1] is 3.18; in assay [2], 4.12.

Regarding `COc1ccccc1-c1ccc(C(=O)N2CCc3c([nH]c4ccccc34)C2)cc1`, the pIC50 in assay [1] is 3.49; in assay [2] it was 4.66.

For the compound `O=C(NCCc1c[nH]c2ccccc12)c1ccccc1-c1ccc(F)cc1`, the pIC50 in assay [1] was 2.92; in assay [2], 4.42.

For `COc1ccc(-c2ccc(C(=O)NCCc3c[nH]c4ccccc34)cc2)cc1`, the pIC50 was 2.96 in assay [1] and 4.32 in assay [2].

Consider `O=C(NCCc1c[nH]c2ccccc12)c1ccc(-c2ccc(F)cc2)cc1`, for which the pIC50 was 3.12 in assay [1] and 4.82 in assay [2].

Turning to `O=C(NCCc1c[nH]c2ccccc12)c1cccc(-c2ccccc2)c1`, the figures for the negative-log IC50 (pIC50) in assay [1] and in assay [2] were 3.00 and 4.07, respectively.

Take `CN(CCc1c[nH]c2ccccc12)C(=O)c1ccc(-c2ccc(C(C)(C)C)cc2)cc1`: the results for the pIC50 in assay [1] and in assay [2] were 3.13 and 4.95, respectively.

For the compound `COc1cccc(-c2ccccc2C(=O)NCCc2c[nH]c3ccccc23)c1`, the results for the pIC50 in assay [1] and in assay [2] were 3.03 and 4.28, respectively.

`O=C(NCCc1c[nH]c2ccccc12)c1cccc(-c2cccnc2)c1`: the negative logarithm of the IC50 (pIC50) in assay [1] is 3.82; in assay [2] it was 4.52.

Turning to `COc1ccc(-c2ccccc2C(=O)NCCc2c[nH]c3ccccc23)cc1`, the pIC50 in assay [1] was 3.04; in assay [2], 4.10.

With `O=C(c1ccccc1-c1cccnc1)N1CCc2c([nH]c3ccccc23)C1`, the results for the pIC50 in assay [1] and in assay [2] were 3.51 and 4.44, respectively.

Turning to `O=C(NCCc1c[nH]c2ccccc12)c1ccc(-c2ccccc2)cc1`, the pIC50 is 3.07 in assay [1] and 4.80 in assay [2].

As to `O=C(c1ccccc1-c1ccncc1)N1CCc2c([nH]c3ccccc23)C1`, the figures for the pIC50 in assay [1] and in assay [2] were 3.45 and 4.41, respectively.

On to `CN(CCc1c[nH]c2ccccc12)C(=O)c1ccc(-c2ccc(-c3ccccc3)cc2)cc1`, for which the figures for the pIC50 in assay [1] and in assay [2] were 4.04 and 4.46, respectively.

Consider `O=C(c1ccccc1-c1cccc(F)c1)N1CCc2c([nH]c3ccccc23)C1`, for which the pIC50 in assay [1] was 3.32; in assay [2], 4.46.

As to `O=C(c1cccc(-c2ccccc2F)c1)N1CCc2c([nH]c3ccccc23)C1`, the pIC50 in assay [1] is 3.47; in assay [2] it was 4.74.

As to `CC(C)(C)c1ccc(-c2ccccc2C(=O)NCCc2c[nH]c3ccccc23)cc1`, the negative logarithm of the IC50 (pIC50) is 3.58 in assay [1] and 4.42 in assay [2].

On to `Cc1ccc(-c2ccc(C(=O)NCCc3c[nH]c4ccccc34)cc2)cc1`, for which the pIC50 in assay [1] is 3.09; in assay [2] it was 4.74.

As for `O=C(c1ccc(-c2ccccc2F)cc1)N1CCc2c([nH]c3ccccc23)C1`, the pIC50 in assay [1] was 3.51; in assay [2], 4.77.

`CN(CCc1c[nH]c2ccccc12)C(=O)c1ccc(-c2ccc(F)cc2)cc1`: the pIC50 was 3.06 in assay [1] and 4.68 in assay [2].

Turning to `COc1ccccc1-c1cccc(C(=O)N2CCc3c([nH]c4ccccc34)C2)c1`, the pIC50 in assay [1] is 2.96; in assay [2], 4.10.

Take `Cc1ccccc1-c1ccc(C(=O)N2CCc3c([nH]c4ccccc34)C2)cc1`: the pIC50 in assay [1] is 3.47; in assay [2], 4.49.

Turning to `COc1cccc(-c2ccc(C(=O)N3CCc4c([nH]c5ccccc45)C3)cc2)c1`, the negative logarithm of the IC50 (pIC50) in assay [1] was 3.37; in assay [2], 4.55.

`Cc1cccc(-c2ccccc2C(=O)NCCc2c[nH]c3ccccc23)c1`: the pIC50 in assay [1] was 3.39; in assay [2], 4.82.

For `CN(CCc1c[nH]c2ccccc12)C(=O)c1ccc(-c2ccccc2)cc1`, the pIC50 in assay [2] was 5.22.

As to `Cc1ccc(-c2cccc(C(=O)N3CCc4c([nH]c5ccccc45)C3)c2)cc1`, the pIC50 in assay [1] is 3.33; in assay [2] it was 4.62.

For the compound `O=C1c2ccccc2-[n+]2ccc3c([nH]c4ccccc43)c21` [FASCAPLYSIN CHLORIDE], the pIC50 is 3.30 in assay [1] and 6.26 in assay [2].

`COc1ccc(-c2ccc(C(=O)N(C)CCc3c[nH]c4ccccc34)cc2)cc1`: the values for the pIC50 in assay [1] and in assay [2] were 3.54 and 4.31, respectively.

Turning to `O=C(NCCc1c[nH]c2ccccc12)c1ccccc1-c1cccc(F)c1`, the results for the pIC50 in assay [1] and in assay [2] were 3.38 and 4.70, respectively.

With `CC(C)(C)c1ccc(-c2ccc(C(=O)NCCc3c[nH]c4ccccc34)cc2)cc1`, the figures for the negative-log IC50 (pIC50) in assay [1] and in assay [2] were 3.10 and 5.04, respectively.

Take `COc1ccccc1-c1ccccc1C(=O)NCCc1c[nH]c2ccccc12`: the pIC50 in assay [1] was 3.43; in assay [2], 4.59.

Consider `CN(CCc1c[nH]c2ccccc12)C(=O)c1ccc(-c2ccncc2)cc1`, for which the results for the pIC50 in assay [1] and in assay [2] were 4.04 and 4.59, respectively.

As to `Cc1cccc(-c2ccc(C(=O)N3CCc4c([nH]c5ccccc45)C3)cc2)c1`, the pIC50 is 3.39 in assay [1] and 4.60 in assay [2].

For the compound `O=C(c1ccccc1-c1ccc(F)cc1)N1CCc2c([nH]c3ccccc23)C1`, the pIC50 in assay [1] is 3.45; in assay [2], 4.64.

In the case of `COc1cccc(-c2cccc(C(=O)N3CCc4c([nH]c5ccccc45)C3)c2)c1`, the results for the pIC50 in assay [1] and in assay [2] were 3.44 and 4.48, respectively.

`Cc1ccc(-c2ccc(C(=O)N3CCc4c([nH]c5ccccc45)C3)cc2)cc1`: the pIC50 in assay [1] was 3.13; in assay [2], 5.05.

Regarding `O=C(c1ccc(-c2ccc(F)cc2)cc1)N1CCc2c([nH]c3ccccc23)C1`, the negative logarithm of the IC50 (pIC50) in assay [1] is 3.36; in assay [2], 4.92.

Consider `O=C(c1cccc(-c2ccc(F)cc2)c1)N1CCc2c([nH]c3ccccc23)C1`, for which the results for the pIC50 in assay [1] and in assay [2] were 3.50 and 4.60, respectively.

In the case of `O=C(c1ccccc1-c1ccccc1F)N1CCc2c([nH]c3ccccc23)C1`, the pIC50 in assay [1] is 3.36; in assay [2] it was 4.72.

On to `Cc1cccc(-c2cccc(C(=O)N3CCc4c([nH]c5ccccc45)C3)c2)c1`, for which the pIC50 in assay [1] was 3.33; in assay [2], 4.96.

As for `Cc1ccc(-c2ccc(C(=O)N(C)CCc3c[nH]c4ccccc34)cc2)cc1`, the values for the pIC50 in assay [1] and in assay [2] were 4.15 and 4.62, respectively.

In the case of `O=C(c1cccc(-c2cccc(F)c2)c1)N1CCc2c([nH]c3ccccc23)C1`, the pIC50 was 3.21 in assay [1] and 4.57 in assay [2].

The values above are taken from ChEMBL document CHEMBL1155938, “Design, synthesis and biological evaluation of new tryptamine and tetrahydro-beta-carboline-based selective inhibitors of CDK4” (Bioorg Med Chem, 2008).
